Data set [1] deals with Trypanosoma brucei rhodesiense. Put plainly: Antitrypanosomal activity against Trypanosoma brucei rhodesiense STIB900 after 72 hrs by Alamar blue assay. In kind it is functional. The following applies: STIB900, 72 h. In a few lines: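 T. b. rhodesiense STIB 900 bloodstream forms (1 x 10³ per well) incubated with 3-fold serial drug dilutions from DMSO stocks (20 mM) diluted in medium, 37°C, 5% CO2, 72 h, in triplicate. Drug-free controls and medium-only blanks were included. Alamar Blue was then added for 2-4 h and fluorescence read at ex 530/em 580 nm. IC50 is the mean of two independent experiments.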

Data set [2] relates to KB. The data set can be described thus: Cytotoxicity against human KB cells after 72 hrs by Alamar blue assay. In kind it is cell-based. The gist of the method:
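Human nasopharyngeal carcinoma KB cells were grown in RPMI 1640 with 10% heat-inactivated foetal calf serum at 37°C and 5% CO2. Monolayers were exposed to compounds for 72 h. Alamar Blue was then added for 2-4 h and fluorescence read at 530/580 nm. IC50 was derived by sigmoidal regression from the mean of two independent triplicate experiments.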
For orientation: The colour change of resazurin is a common sign of viable cells or microbes.

A short description of data set [3]: Selectivity index, ratio of IC50 for human KB cells to IC50 for Trypanosoma brucei rhodesiense STIB900. In kind it is toxicity. The following applies: read-out: Ratio IC50. The gist of the method: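 SI is calculated as the KB-cell IC50 divided by the T. b. rhodesiense STIB900 IC50.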
In data set [4] the test system is Leishmania donovani. The data set can be described thus: Antileishmanial activity against Leishmania donovani HU3 amastigote forms infected in CD-1 mouse macrophages at 10 uM after 2 to 3 days by Giemsa staining based microscopic method relative to control. In kind it is functional.
The subject of data set [5] is Leishmania donovani. The data set can be described thus: Antileishmanial activity against Leishmania donovani HU3 amastigote forms infected in CD-1 mouse macrophages at 30 uM after 2 to 3 days by Giemsa staining based microscopic method relative to control. In kind it is functional.

The source of these data is ChEMBL document CHEMBL4004846, “Synthesis and antitrypanosomal activities of novel pyridylchalcones” (Eur J Med Chem, 2017).

pIC50: −log10 of the molar value. Calls of active or inactive are those of the source. No cut-off for these calls is given here.

For the compound `COc1ccc(C(=O)/C=C/c2cccnc2)cc1OC`, the values for the negative logarithm of the IC50 (pIC50) in data set [1] and in data set [2] were 6.01 and 4.64, respectively. For the same compound, the selectivity ratio in data set [3] came out at 24. Further, the result in data set [4] was inactive.

For `O=C(/C=C/c1ccccc1)c1cccc(Br)c1`, the pIC50 is 6.02 in data set [1] and 4.74 in data set [2]. Also, the selectivity ratio in data set [3] came to 19. For the same compound, in data set [5], the inhibition at 30 µM was 13.8%. The result in data set [4] was inactive.

On to `O=C(/C=C/c1cccnc1)c1cccc(Cl)c1`, for which the pIC50 in data set [1] is 6.21; in data set [2] it was 4.90. In data set [3], the selectivity ratio came to 21. This compound gave an inhibition at 30 µM in data set [5] of 2.7%. Further, the outcome in data set [4] was inactive.

With `O=C(/C=C/c1ccncc1)c1cccc(Br)c1`, the figures for the pIC50 in data set [1] and in data set [2] were 6.19 and 4.63, respectively. Moreover, the selectivity ratio in data set [3] amounted to 36. In data set [4], the result was inactive.

Consider `O=C(/C=C/c1cccnc1)c1cccc(O)c1`, for which the pIC50 in data set [1] was 5.94; in data set [2], 4.66. Also, the selectivity ratio in data set [3] came out at 19. Besides, the outcome in data set [4] was inactive.

On to `COc1cc([C@@H]2c3cc4c(cc3[C@H](O)[C@H]3COC(=O)[C@H]23)OCO4)cc(OC)c1OC` [PODOFILOX], for which, in data set [2], the pIC50 is 7.24.

For `O=C(CC(CC(=O)c1cccc(Br)c1)c1cccnc1)c1cccc(Br)c1`, the pIC50 in data set [1] was 4.91; in data set [2], 3.74. Besides, the selectivity ratio in data set [3] turned out to be 15. Moreover, the outcome in data set [4] was inactive.

With `COc1ccccc1C(=O)/C=C/c1cccnc1`, the pIC50 in data set [1] is 5.94; in data set [2], 4.64. Moreover, in data set [3], the selectivity ratio came out at 20. For the same compound, the outcome in data set [4] was inactive.

As to `O=C(/C=C/c1cccnc1)c1ccc(Br)cc1`, the figures for the pIC50 in data set [1] and in data set [2] were 6.47 and 5.10, respectively. In addition, the selectivity ratio in data set [3] is 23. The compound also came in with an inhibition at 30 µM in data set [5] of 11.6%. In data set [4], the result was inactive.

Take `O=C(/C=C/c1cccnc1)c1ccccc1`: the pIC50 was 6.14 in data set [1] and 5.11 in data set [2]. In addition, in data set [3], the selectivity ratio came to 11. Further, in data set [4], the result was inactive.

Turning to `COc1ccc(C(=O)/C=C/c2cccnc2)cc1`, the figures for the negative-log IC50 (pIC50) in data set [1] and in data set [2] were 6.03 and 4.66, respectively. For the same compound, the selectivity ratio in data set [3] is 23. Besides, the outcome in data set [4] was inactive.

Turning to `O=C(/C=C/c1ccccn1)c1cccc(Br)c1`, the pIC50 was 6.40 in data set [1] and 4.83 in data set [2]. Also, in data set [3], the selectivity ratio is 37. In data set [4], the result was inactive.

Take `COc1cccc(C(=O)/C=C/c2cccnc2)c1`: the values for the pIC50 in data set [1] and in data set [2] were 6.39 and 5.64, respectively. The selectivity ratio in data set [3] is 6. In data set [4], the result was inactive.

Consider `O=C(/C=C/c1cccnc1)c1ccc(F)c(F)c1`, for which the pIC50 was 6.14 in data set [1] and 4.68 in data set [2]. In data set [3], the selectivity ratio was determined as 29. In data set [4], the outcome was inactive.

Regarding `O=C(/C=C/c1cccnc1)c1ccc2c(c1)OCO2`, the pIC50 was 5.32 in data set [1] and 4.23 in data set [2]. Further, the selectivity ratio in data set [3] turned out to be 12. For the same compound, the outcome in data set [4] was inactive.

`O=C(/C=C/c1cccnc1)c1ccccc1Br`: the figures for the pIC50 in data set [1] and in data set [2] were 4.42 and < 3.52, respectively. Further, the selectivity ratio in data set [3] is > 8. For the same compound, in data set [4], the result was inactive.

For `O=C(/C=C/c1cccc(Br)c1)c1cccnc1`, the pIC50 was 6.16 in data set [1] and 4.36 in data set [2]. Also, the selectivity ratio in data set [3] came out at 63. Further, in data set [4], the outcome was inactive.

On to `O=C(/C=C/c1cccnc1)c1cccc(Br)c1`, for which the pIC50 was 6.54 in data set [1] and 4.87 in data set [2]. In data set [3], the selectivity ratio amounted to 47. This compound also returned an inhibition at 30 µM in data set [5] of 39.7%. Further, the outcome in data set [4] was inactive.

Turning to `O=C(/C=C/c1cccnc1)c1cccnc1`, the pIC50 is 5.99 in data set [1] and 4.77 in data set [2]. Also, in data set [3], the selectivity ratio stood at 17. The outcome in data set [4] was inactive.

Broadly, the pIC50 is the IC50 on a negative log10 scale, so that one unit is a factor of ten. Read a high pIC50 as a small IC50. Usually inhibition stands for the share of the control response that was lost under treatment. A high value points to a strong effect.
